# Publication PMC9059734 (RSC Advances, 2019)
# Structures can show the parent of a compound that is named as a salt. Where two headings read alike, the source gives them in different places.
# Legend:
# [1] = molecular target: T1, mouse Elp2 protein (Mus musculus, UniProt Q91WG4); test: SPRi affinity measurement of chip-immobilized library compounds to Elp2 protein; format: binding
# T1 sequence (Q91WG4 1-831): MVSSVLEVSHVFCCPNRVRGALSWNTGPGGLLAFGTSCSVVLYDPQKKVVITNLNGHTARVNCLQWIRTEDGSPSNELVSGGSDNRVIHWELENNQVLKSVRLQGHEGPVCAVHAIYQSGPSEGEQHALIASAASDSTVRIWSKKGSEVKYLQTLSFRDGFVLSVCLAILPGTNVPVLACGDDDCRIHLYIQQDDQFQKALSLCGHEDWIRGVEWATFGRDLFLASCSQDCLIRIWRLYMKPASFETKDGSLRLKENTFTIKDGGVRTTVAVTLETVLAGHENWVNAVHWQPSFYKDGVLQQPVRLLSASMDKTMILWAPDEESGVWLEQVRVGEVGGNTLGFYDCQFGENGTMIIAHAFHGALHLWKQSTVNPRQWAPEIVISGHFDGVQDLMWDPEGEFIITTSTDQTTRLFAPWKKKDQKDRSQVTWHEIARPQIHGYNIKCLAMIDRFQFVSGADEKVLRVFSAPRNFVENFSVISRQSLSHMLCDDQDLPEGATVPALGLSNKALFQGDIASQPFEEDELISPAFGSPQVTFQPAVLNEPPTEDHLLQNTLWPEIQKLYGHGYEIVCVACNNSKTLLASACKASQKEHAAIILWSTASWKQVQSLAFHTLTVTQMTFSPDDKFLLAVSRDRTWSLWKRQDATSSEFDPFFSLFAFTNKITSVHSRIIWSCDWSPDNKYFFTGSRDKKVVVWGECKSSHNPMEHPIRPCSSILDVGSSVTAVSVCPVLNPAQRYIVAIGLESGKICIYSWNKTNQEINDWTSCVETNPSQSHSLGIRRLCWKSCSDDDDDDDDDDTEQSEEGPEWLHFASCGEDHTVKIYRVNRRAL
# [2] = system: C2C12 cells; test: ALP staining and activity, inflammatory differentiation; format: cell-based; settings: Mus musculus, C2C12, read-out: EC50 based on ALP activity
# [3] = system: MC3T3-E1 cells; test: ALP staining and activity, self-differentiation; format: cell-based; settings: Mus musculus, MC3T3-E1, read-out: EC50 based on ALP activity
# Outline: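 MC3T3-E1 cells in DMEM with 10% FBS and 1% penicillin/streptomycin at 37 °C, 5% CO2; plated at 50% confluence, 24 h. No inducer. On day 0, given ddH2O solvent or 5 ng mL−1 TNF-α ± test compound at eleven levels (10 nM–800 μM). On day 7: kit ALP stain; ALP activity by OD 405 nm, per μg BCA total protein; EC50 from ALP activity. Mean ± SEM, triplicate.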
# [4] = system: C2C12 cells; test: Mineralization assessment by Alizarin Red S staining, ID model; format: cell-based, mouse; settings: C2C12, day 35, with TNF-α, vs negative control (p < 0.05)
# [5] = system: MC3T3-E1 cells; test: Mineralization assessment by Alizarin Red S staining, SD model; format: cell-based, mouse; settings: MC3T3-E1, day 35, with TNF-α, vs negative control (p < 0.05)
# [6] = system: C2C12 cells; test: Q-PCR of osteogenic differentiation marker genes, ID model; format: cell-based, mouse; settings: C2C12, day 7, with TNF-α
# Outline: (§1)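 On day 7 after day-0 treatment (5 ng mL−1 TNF-α ± test compound; C2C12 also with 100 ng mL−1 BMP-2), 2 × 10^5 cells harvested. Total RNA by TRIzol, column-purified and DNase-treated; 0.25 μg reverse transcribed. COL-I, ALP, OCN, BMP-2, RUNX-2 and OSX measured by real-time Q-PCR with gene-specific primers. Normalised to β-actin by ΔΔCt. Triplicate.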
# [7] = system: MC3T3-E1 cells; test: Q-PCR of osteogenic differentiation marker genes, SD model; format: cell-based, mouse; settings: MC3T3-E1, day 7, with TNF-α
# Outline: as §1
# [8] = system: B-Raf^V600E dependented tumor xenograft models; settings: orally dosed, without evidence of cytotoxicity; cited from earlier work
# [9] = system: melanoma cells bearing B-Raf^V600E; settings: cited from earlier work
# [10] = SPRi, Elp2 200-3200 nM, 1:1 Langmuir binding
compound,measurement,setting,value
Cn1nnc2c(C(N)=O)ncn2c1=O [Temozolomide],Kd,[1],2.53 µM
same,koff,[1],0.000462 s⁻¹
same,kon,[1],182 M⁻¹ s⁻¹
CC(C)N(CCC(c1ccccc1)c1cc(CO)ccc1O)C(C)C (centres unmarked) [5-Hydroxymethyl tolterodine],Kd,[1]; [10],1.47 µM
same,koff,[1]; [10],0.0166 s⁻¹
same,kon,[1]; [10],11300 M⁻¹ s⁻¹
CC(C)NCC(O)c1ccc(O)c(O)c1 (centres unmarked) [Isoprenaline hydrochloride],Kd,[1],4.6 µM
same,koff,[1],0.00454 s⁻¹
same,kon,[1],987 M⁻¹ s⁻¹
RK-33,Kd,[1]; [10],0.481 µM
same,koff,[1]; [10],2.59e-05 s⁻¹
same,kon,[1]; [10],53.8 M⁻¹ s⁻¹
CNC[C@H](O)c1ccc(O)c(O)c1 [Epinephrine bitartrate],Kd,[1],0.676 µM
same,koff,[1],0.000529 s⁻¹
same,kon,[1],783 M⁻¹ s⁻¹
CCCS(=O)(=O)Nc1ccc(F)c(C(=O)c2c[nH]c3ncc(Cl)cc23)c1F [PLX-4720],EC50,[2],10.3 µM
same,EC50,[3],16.7 µM
same,"Mineralization, Alizarin Red S stained spots",[4],more stained spots compared with the negative control
same,"Mineralization, Alizarin Red S stained spots",[5],more stained spots compared with the negative control
same,"mRNA expression levels of COL-I, ALP, OCN, BMP-2, RUNX-2 and OSX",[6],elevated
same,"mRNA expression levels of COL-I, ALP, OCN, BMP-2, RUNX-2 and OSX",[7],elevated
same,tumor growth,[8],tumor growth delays
same,ERK phosphorylation,[9],significantly inhibits
O=C1O[C@H](CO)[C@@H](O)[C@H](O)[C@H]1O [Gluconolactone],Kd,[1],31 µM
same,koff,[1],0.0819 s⁻¹
same,kon,[1],2640 M⁻¹ s⁻¹
